From ChEMBL document CHEMBL4680175, “Sulfonamide-based ring-fused analogues for CAN508 as novel carbonic anhydrase inhibitors endowed with antitumor activity: Design, synthesis, and in vitro biological evaluation” (Eur J Med Chem, 2020)
Active and inactive are the calls of the source. No cut-off for these calls is given here.

How the values were obtained:
[1] = system: MCF7; test: Antitumor activity against human MCF7 cells assessed as cell growth inhibition at 10 uM incubated for 48 hrs by sulforhodamine B assay; assay type: functional; conditions: read-out: GI
How it was run: (§1)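 NCI Drug Evaluation Branch protocol: primary single-dose screen at 10 μM across a 57-line human cancer panel. Drug exposure is 48 h. Cell growth and viability are read by sulforhodamine B assay. Data are given as a mean graph of percent growth of treated cells and reported as percentage growth inhibition (GI%).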

[2] = system: NCI-H322M; test: Antitumor activity against human NCI-H322M cells assessed as cell growth inhibition at 10 uM incubated for 48 hrs by sulforhodamine B assay; assay type: functional; conditions: read-out: GI; how it was run: as §1
[3] = system: MDA-MB-468; test: Potency index, ratio of staurosporine IC50 to compound IC50 for antiproliferative activity against human MDA-MB-468 cells measured after 48 hrs under CoCl2-induced hypoxic condition by MTT assay; assay type: functional
[4] = system: MCF7; test: Antiproliferative activity against human MCF7 cells measured after 48 hrs under normoxic condition by MTT assay; assay type: functional, cell-based; conditions: MCF7, 48 h
[5] = system: NCI-H226; test: Antitumor activity against human NCI-H226 assessed as cell growth inhibition at 10 uM incubated for 48 hrs by sulforhodamine B assay; assay type: functional; conditions: read-out: GI; how it was run: as §1
[6] = system: KM12; test: Antitumor activity against human KM12 cells assessed as cell growth inhibition at 10 uM incubated for 48 hrs by sulforhodamine B assay; assay type: functional; conditions: read-out: GI; how it was run: as §1
[7] = system: HOP-92; test: Antitumor activity against human HOP92 cells assessed as cell growth inhibition at 10 uM incubated for 48 hrs by sulforhodamine B assay; assay type: functional; conditions: read-out: GI; how it was run: as §1
[8] = system: MCF7; test: Induction of apoptosis in human MCF7 cells assessed as late apoptotic cells by Annexin V-FITC/propidium iodide staining based flow cytometric analysis (reference value: 0.29 %); assay type: functional
[9] = system: SN12C; test: Antitumor activity against human SN12C cells assessed as cell growth inhibition at 10 uM incubated for 48 hrs by sulforhodamine B assay; assay type: functional; conditions: read-out: GI; how it was run: as §1
[10] = system: MCF7; test: Potency index, ratio of staurosporine IC50 to compound IC50 for antiproliferative activity against human MCF7 cells measured after 48 hrs under normoxic condition by MTT assay; assay type: functional
[11] = system: MCF7; test: Induction of cell cycle arrest in human MCF7 cells assessed as decrease in S phase population at IC50 concentration incubated for 24 hrs by PI/RNase staining based flow cytometric analysis; assay type: functional
How it was run: (§2)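 Cells were washed in ice-cold PBS, fixed in ice-cold 70% ethanol, treated with 100 µg/mL RNase and stained with 40 µg/mL PI. DNA content was read by flow cytometry, with sub-G1 compared against control.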

[12] = target: Cyclin-dependent kinase 2/cyclin E1 (Homo sapiens, UniProt P24941); test: Inhibition of CDK2/cyclin E (unknown origin) expressed in baculovirus infected Sf21 insect cells using histone H1 as substrate in presence of [gamma33P]ATP
[13] = target: Carbonic anhydrase 2 (Homo sapiens, UniProt P00918); test: Inhibition of recombinant human carbonic anhydrase 2 preincubated with enzyme for 15 mins by phenol red dye based stopped flow CO2 hydrase assay
[14] = system: MCF7; test: Induction of apoptosis in human MCF7 cells assessed as fold increase in apoptotic cells by Annexin V-FITC/propidium iodide staining based flow cytometric analysis relative to control; assay type: functional
[15] = target: Carbonic anhydrase 1 (Homo sapiens, UniProt P00915); test: Inhibition of recombinant human carbonic anhydrase 1 preincubated with enzyme for 15 mins by phenol red dye based stopped flow CO2 hydrase assay
[16] = system: MCF7; test: Induction of apoptosis in human MCF7 cells assessed as early apoptotic cells by Annexin V-FITC/propidium iodide staining based flow cytometric analysis (reference value: 0.47 %); assay type: functional
[17] = system: MCF7; test: Induction of cell cycle arrest in human MCF7 cells assessed as accumulation at G2/M phase at IC50 concentration incubated for 24 hrs by PI/RNase staining based flow cytometric analysis; assay type: functional; how it was run: as §2
[18] = target: Carbonic anhydrase 9 (Homo sapiens, UniProt Q16790); test: Inhibition of recombinant human carbonic anhydrase 9 preincubated with enzyme for 15 mins by phenol red dye based stopped flow CO2 hydrase assay
[19] = system: RXF 393; test: Antitumor activity against human RXF 393 cells assessed as cell growth inhibition at 10 uM incubated for 48 hrs by sulforhodamine B assay; assay type: functional; conditions: read-out: GI; how it was run: as §1
[20] = system: MCF7; test: Induction of cell cycle arrest in human MCF7 cells assessed as fold increase in apoptotic cells at sub-G1 phase at IC50 concentration incubated for 24 hrs by PI/RNase staining based flow cytometric analysis relative to control; assay type: functional; how it was run: as §2
[21] = target: Carbonic anhydrase 12 (Homo sapiens, UniProt O43570); test: Inhibition of recombinant human carbonic anhydrase 12 preincubated with enzyme for 15 mins by phenol red dye based stopped flow CO2 hydrase assay
[22] = system: MCF7; test: Induction of apoptosis in human MCF7 cells assessed as necrotic cells by Annexin V-FITC/propidium iodide staining based flow cytometric analysis (reference value: 1.3 %); assay type: functional
[23] = system: UO-31; test: Antitumor activity against human UO-31 cells assessed as cell growth inhibition at 10 uM incubated for 48 hrs by sulforhodamine B assay; assay type: functional; conditions: read-out: GI
How it was run: (§3)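 NCI one-dose screen: 57-cell-line panel exposed at 10 μM for 48 h, Drug Evaluation Branch protocol. Growth and viability read by sulforhodamine B; data given as percent growth inhibition from the mean-graph of percent growth of treated cells.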

[24] = system: MDA-MB-468; test: Antitumor activity against human MDA-MB-468 cells assessed as cell growth inhibition at 10 uM incubated for 48 hrs by sulforhodamine B assay; assay type: functional; conditions: read-out: GI; how it was run: as §1
[25] = system: MDA-MB-468; test: Antiproliferative activity against human MDA-MB-468 cells measured after 48 hrs under normoxic condition by MTT assay; assay type: functional, cell-based; conditions: MDA-MB-468, 48 h
[26] = system: MDA-MB-468; test: Potency index, ratio of staurosporine IC50 to compound IC50 for antiproliferative activity against human MDA-MB-468 cells measured after 48 hrs under normoxic condition by MTT assay; assay type: functional
[27] = system: T47D; test: Antitumor activity against human T-47D cells assessed as cell growth inhibition at 10 uM incubated for 48 hrs by sulforhodamine B assay; assay type: functional; conditions: read-out: GI; how it was run: as §3
[28] = system: MCF7; test: Potency index, ratio of staurosporine IC50 to compound IC50 for antiproliferative activity against human MCF7 cells measured after 48 hrs under CoCl2-induced hypoxic condition by MTT assay; assay type: functional
[29] = system: MDA-MB-468; test: Antiproliferative activity against human MDA-MB-468 cells measured after 48 hrs under CoCl2-induced hypoxic condition by MTT assay; assay type: functional, cell-based; conditions: MDA-MB-468, 48 h
[30] = system: IGROV-1; test: Antitumor activity against human IGROV1 cells assessed as cell growth inhibition at 10 uM incubated for 48 hrs by sulforhodamine B assay; assay type: functional; conditions: read-out: GI; how it was run: as §1
[31] = system: CCRF-CEM; test: Antitumor activity against human CCRF-CEM cells assessed as cell growth inhibition at 10 uM incubated for 48 hrs by sulforhodamine B assay; assay type: functional; conditions: read-out: GI; how it was run: as §1
[32] = target: CDK9/cyclin T1 (Homo sapiens, UniProt P50750); test: Inhibition of human full-length N-terminal GST/His6-tagged CDK9 (1 to 372 residues)/His6-tagged Cyclin-T1 (1 to 726 residues) expressed in sf9 cells using (YSPTSPS)2KK peptide as substrate in presence of [gamma33P]ATP
[33] = system: MCF7; test: Antiproliferative activity against human MCF7 cells measured after 48 hrs under CoCl2-induced hypoxic condition by MTT assay; assay type: functional, cell-based; conditions: MCF7, 48 h
[34] = system: NCI/ADR-RES; test: Antitumor activity against human NCI/ADR-RES cells assessed as cell growth inhibition at 10 uM incubated for 48 hrs by sulforhodamine B assay; assay type: functional, cell-based; how it was run: as §1
[35] = system: NCI-H522; test: Antitumor activity against human NCI-H522 cells assessed as cell growth inhibition at 10 uM incubated for 48 hrs by sulforhodamine B assay; assay type: functional; conditions: read-out: GI; how it was run: as §1
[36] = system: A498; test: Antitumor activity against human A498 cells assessed as cell growth inhibition at 10 uM incubated for 48 hrs by sulforhodamine B assay; assay type: functional; conditions: read-out: GI; how it was run: as §1

Carbonic anhydrase 12, sequence (O43570 whole entry): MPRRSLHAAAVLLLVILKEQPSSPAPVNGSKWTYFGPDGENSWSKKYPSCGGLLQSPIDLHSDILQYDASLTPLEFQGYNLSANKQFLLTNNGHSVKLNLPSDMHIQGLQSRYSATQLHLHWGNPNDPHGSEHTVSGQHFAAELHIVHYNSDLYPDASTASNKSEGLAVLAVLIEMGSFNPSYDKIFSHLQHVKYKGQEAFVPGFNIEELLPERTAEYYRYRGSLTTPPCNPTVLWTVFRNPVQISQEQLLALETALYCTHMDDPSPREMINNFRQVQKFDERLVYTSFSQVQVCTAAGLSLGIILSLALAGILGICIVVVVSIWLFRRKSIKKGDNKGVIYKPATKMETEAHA
CDK9/cyclin T1, sequence (O60563 whole entry, the tested form may be a part): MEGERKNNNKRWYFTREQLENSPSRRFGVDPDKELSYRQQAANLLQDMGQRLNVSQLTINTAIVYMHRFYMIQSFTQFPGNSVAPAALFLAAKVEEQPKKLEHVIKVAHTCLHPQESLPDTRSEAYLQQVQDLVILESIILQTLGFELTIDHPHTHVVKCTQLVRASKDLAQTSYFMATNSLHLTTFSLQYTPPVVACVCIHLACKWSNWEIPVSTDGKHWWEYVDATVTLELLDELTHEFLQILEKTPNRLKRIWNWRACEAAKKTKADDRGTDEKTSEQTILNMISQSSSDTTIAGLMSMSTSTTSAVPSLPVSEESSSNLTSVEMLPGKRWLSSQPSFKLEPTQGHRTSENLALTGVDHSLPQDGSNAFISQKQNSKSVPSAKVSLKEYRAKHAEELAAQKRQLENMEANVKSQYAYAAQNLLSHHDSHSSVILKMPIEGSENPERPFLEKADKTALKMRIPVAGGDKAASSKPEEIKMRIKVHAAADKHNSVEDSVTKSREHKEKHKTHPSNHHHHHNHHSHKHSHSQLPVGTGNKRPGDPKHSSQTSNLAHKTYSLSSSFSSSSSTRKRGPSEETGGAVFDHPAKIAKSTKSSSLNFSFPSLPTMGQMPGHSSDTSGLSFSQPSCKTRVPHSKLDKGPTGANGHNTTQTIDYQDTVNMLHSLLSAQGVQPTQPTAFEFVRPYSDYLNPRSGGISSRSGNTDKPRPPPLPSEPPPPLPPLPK
CDK9/cyclin T1, sequence (P50750 whole entry, the tested form may be a part): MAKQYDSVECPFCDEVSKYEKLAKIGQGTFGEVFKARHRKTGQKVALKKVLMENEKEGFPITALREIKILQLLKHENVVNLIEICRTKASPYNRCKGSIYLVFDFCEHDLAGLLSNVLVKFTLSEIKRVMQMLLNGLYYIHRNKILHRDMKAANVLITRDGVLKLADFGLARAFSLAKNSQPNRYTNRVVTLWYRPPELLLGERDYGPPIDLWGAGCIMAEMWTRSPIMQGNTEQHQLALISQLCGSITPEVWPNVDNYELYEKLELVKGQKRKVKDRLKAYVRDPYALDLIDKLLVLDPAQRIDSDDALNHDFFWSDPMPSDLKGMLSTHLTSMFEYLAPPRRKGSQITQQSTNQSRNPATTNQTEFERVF
Carbonic anhydrase 1, sequence (P00915 whole entry): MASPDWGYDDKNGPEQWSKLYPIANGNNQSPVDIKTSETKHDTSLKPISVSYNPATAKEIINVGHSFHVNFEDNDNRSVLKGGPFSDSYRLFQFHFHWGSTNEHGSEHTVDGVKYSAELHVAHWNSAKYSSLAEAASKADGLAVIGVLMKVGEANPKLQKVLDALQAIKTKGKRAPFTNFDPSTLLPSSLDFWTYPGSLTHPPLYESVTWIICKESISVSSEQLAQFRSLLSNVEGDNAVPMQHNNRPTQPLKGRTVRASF

IC50 [4]: 660 nM
IC50 [12]: > 12500 nM
Ki [13]: 922 nM
Ki [15]: 2680 nM
Ki [18]: 33.5 nM
Ki [21]: 39.4 nM
IC50 [25]: 1890 nM
IC50 [29]: 1070 nM
IC50 [32]: > 12500 nM
IC50 [33]: 960 nM
SMILES: N#Cc1c(-c2ccccc2)nc2c(/N=N/c3ccc(S(N)(=O)=O)cc3)c(N)nn2c1N
inhibition of growth at 10 µM [1]: 60%
inhibition of growth at 10 µM [2]: 21%
Ratio IC50 [3]: 6
inhibition of growth at 10 µM [5]: 24%
inhibition of growth at 10 µM [6]: 50%
inhibition of growth at 10 µM [7]: 27%
Activity [8]: 16.94%
inhibition of growth at 10 µM [9]: 24%
Ratio IC50 [10]: 5
Activity [11]: Active
fold change (FC) [14]: 26
Activity [16]: 8.46%
Activity [17]: Active
inhibition of growth at 10 µM [19]: 42%
fold change (FC) [20]: 7
Activity [22]: 2.64%
inhibition of growth at 10 µM [23]: 25%
inhibition of growth at 10 µM [24]: 58%
Ratio IC50 [26]: 2.3
inhibition of growth at 10 µM [27]: 26%
Ratio IC50 [28]: 9
inhibition of growth at 10 µM [30]: 35%
inhibition of growth at 10 µM [31]: 21%
Activity [34]: inactive
inhibition of growth at 10 µM [35]: 54%
inhibition of growth at 10 µM [36]: 30%
